Assay results as given in paper PMC10338367 (Heliyon, 2023).

Columns and labels:
[1] = test system: LN229 human glioblastoma cells; assay: WST cell viability assay, LN229; assay type: cell-based
How it was run: (§1)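 Cells (MEM, 10% FBS, 37 °C, 5% CO₂) were seeded at 3 × 10³/well and pre-incubated 24 h. They were treated with test compound at 0.16, 0.8, 4, 20 or 100 μM for 24, 48 or 72 h, with DMSO as vehicle control. WST-1 was then added for 4 h at 37 °C and absorbance read at 516 nm (reference 600 nm). Viability was taken relative to untreated cells and IC50 read from dose-response curves at each time; ≥3 independent experiments.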

A172 cells = assay: Flow cytometry analysis of cell cycle and apoptosis; assay type: cell-based, human; conditions: for G0-G1, percentage of cells / Sub G1, percentage of cells: A172, 4 μM
How it was run: (§2)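 Cells from MD Anderson were grown in MEM with 10% FBS, penicillin-streptomycin and 1% glutamine at 37 °C, 5% CO₂. About 1 × 10⁶ cells per 10-cm plate were exposed to test compound (4 or 10 μM) for 0, 24, 48 or 72 h. Cells were spun down, PBS-washed, fixed overnight (12 h) in chilled 70% ethanol and PI-stained. Sub-G1, G0/G1, S and G2/M fractions were measured; mean ± S.D. of three experiments, untreated controls at each time.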

[2] = DPPH radical scavenging assay
[3] = test system: A172 human glioblastoma cells; assay: WST cell viability assay, A172; assay type: cell-based
How it was run: as §1

[4] = test system: normal human astrocytes (NHA); assay: WST cell viability assay, NHA; assay type: cell-based
How it was run: as §1

LN229 cells = assay: Flow cytometry analysis of cell cycle and apoptosis; assay type: cell-based, human; conditions: for G0-G1, percentage of cells: LN229, 4 μM
How it was run: as §2

SMILES: COc1ccc(C(c2c(O)c3ccccc3oc2=O)c2c(O)c3ccccc3oc2=O)cc1 [HL, 3,3′-[(4-methoxyphenyl)methanediyl]bis(4-hydroxy-2Hchromen-2-one)]
- IC50 ([1]; LN229, 24 h): 9550 nM
- IC50 ([1]; LN229, 48 h): 1780 ± 50 nM
- IC50 ([1]; LN229, 72 h): 850 ± 70 nM
- cell cycle arrest, phase (A172 cells; A172): cell cycle arrest was caused at G0/G1 phase
- G0-G1, percentage of cells (A172 cells; 24 h): 67.66%
- Sub G1, percentage of cells (A172 cells; 48 h): 6.48%
- G0-G1, percentage of cells (A172 cells; 72 h): 59.23%
- Sub G1, percentage of cells (A172 cells; 72 h): 4.55%
- Percentage of antioxidant activity (DPPH) ([2]; 250 μM/mL): 10.37 ± 0.08%
- Percentage of antioxidant activity (DPPH) ([2]; 500 μM/mL): 15.12 ± 0.03%
- Percentage of antioxidant activity (DPPH) ([2]; 750 μM/mL): 19.41 ± 0.02%
- Percentage of antioxidant activity (DPPH) ([2]; 1000 μM/mL): 25.62 ± 0.07%
- IC50 ([3]; A172, 72 h): 950 nM
- IC50 ([3]; Homo sapiens, A 172, 24 h, A172, 24 h): 2680 ± 190 nM
- IC50 ([4]; 48 h): 640 ± 60 nM
- IC50 ([4]; Homo sapiens, Astrocyte, 24 h): 3210 ± 40 nM
- IC50 ([4]; Homo sapiens, Astrocyte, 72 h): 220 ± 40 nM
- cell cycle arrest, phase (LN229 cells; LN229): arrested at G0/G1 phase
- G0-G1, percentage of cells (LN229 cells; 24 h): 70.33%
- G0-G1, percentage of cells (LN229 cells; 48 h): 61.70%
- G0-G1, percentage of cells (LN229 cells; 72 h): 41.11%

SMILES: O=C1O[C@H]([C@@H](O)CO)C(O)=C1O [Ascorbic acid, reference compound]
- Percentage of antioxidant activity (DPPH) ([2]; 250 μM/mL): 74.08 ± 0.04%
- Percentage of antioxidant activity (DPPH) ([2]; 500 μM/mL): 80.24 ± 0.01%
- Percentage of antioxidant activity (DPPH) ([2]; 750 μM/mL): 85.79 ± 0.1%
- Percentage of antioxidant activity (DPPH) ([2]; 1000 μM/mL): 92.059 ± 0.08%

SMILES: CCCN(C)CCc1c[nH]c2ccccc12 [MPT, Methylprophyl tryptamine, reference compound]
- IC50 ([1]; LN229, 24 h): 448 ± 300 nM
- IC50 ([1]; LN229, 48 h): 447 ± 10 nM
- IC50 ([1]; LN229, 72 h): 440 ± 70 nM
- IC50 ([3]; A172, 48 h): 440 ± 130 nM
- IC50 ([3]; A172, 72 h): 430 ± 90 nM
- IC50 ([4]; 24 h): 490 ± 30 nM
- IC50 ([4]; 48 h): 470 ± 40 nM
- IC50 ([4]; 72 h): 450 ± 40 nM
